For experiment [1], the target named is DNA topoisomerase II (Homo sapiens) (UniProt P11388+Q02880). Put plainly: Compound was tested for inhibition against human DNA topoisomerase II. The note with it: concentration not given here. Details: concentration or dose not given beside the values. It is filed as protein assay.
Experiment [2] in a line: Compound was tested for in vitro cytotoxicity in KB cells after 3 days of incubation. The note with it: Homo sapiens, 72 h, read-out: ED50 (the source's name). It is filed as functional. The gist of the method:
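KB human tumor cells exposed to drug for 3 days; read-out was cell number. ED50 was taken as the drug concentration giving 50% reduction in cell number. Values are marked as preliminary.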

These results are taken from ChEMBL document CHEMBL1124418, “Antitumor agents. 100. Inhibition of human DNA topoisomerase II by cytotoxic ether and ester derivatives of podophyllotoxin and alpha-peltatin” (1989).

Converted amounts (≈) assume the structure as drawn. Some results are limits rather than exact numbers.

Turning to `CCO[C@@H]1c2cc3c(cc2[C@@H](c2cc(OC)c(O)c(OC)c2)[C@H]2C(=O)OC[C@@H]21)OCO3`, the inhibition (commonly the percentage by which the read-out fell short of the control) in experiment [1] was found to be 25%. Also, in experiment [2], the EC50 turned out to be 1.1 µg/mL (≈ 2.57 µM).

`COc1cc([C@@H]2c3cc4c(cc3[C@@H](O[C@@H]3O[C@@H]5CO[C@@H](C)O[C@H]5[C@H](O)[C@H]3O)[C@H]3COC(=O)[C@H]23)OCO4)cc(OC)c1O` [ETOPOSIDE]: the inhibition in experiment [1] was above 88%. Further, in experiment [2], the EC50 was 0.12 µg/mL (≈ 0.204 µM).

Turning to `COc1cc([C@@H]2c3cc4c(c(OC(=O)Cc5ccccc5)c3C[C@H]3COC(=O)[C@@H]32)OCO4)cc(OC)c1O`, the EC50 in experiment [2] amounted to 0.01 µg/mL (≈ 0.0193 µM).

In experiment [1], `COc1cc([C@@H]2c3cc4c(c(OC(=O)OCc5ccccc5)c3C[C@H]3COC(=O)[C@@H]32)OCO4)cc(OC)c1O` showed an inhibition of 25%. Besides, in experiment [2], the EC50 worked out at 0.01 µg/mL (≈ 0.0187 µM).

In turn, `COc1cc([C@@H]2c3cc4c(c(OC(C)=O)c3C[C@H]3COC(=O)[C@@H]32)OCO4)cc(OC)c1O` gave an inhibition in experiment [1] of 0%. Moreover, in experiment [2], the EC50 came out at 0.01 µg/mL (≈ 0.0226 µM).

In the case of `COc1cc([C@@H]2c3cc4c(cc3[C@@H](O)[C@H]3COC(=O)[C@H]23)OCO4)cc(OC)c1O` [4'-DEMETHYLEPIPODOPHYLLOTOXIN], the inhibition in experiment [1] worked out at 50%. For the same compound, the EC50 in experiment [2] is 0.06 µg/mL (≈ 0.15 µM).

Take `COc1cc([C@@H]2c3cc4c(cc3[C@@H](OC(=O)CCC(=O)O)[C@H]3COC(=O)[C@H]23)OCO4)cc(OC)c1O`: the inhibition in experiment [1] was 0%. The EC50 in experiment [2] is 1 µg/mL (≈ 2 µM).

`CCCC(=O)Oc1c2c(cc3c1OCO3)[C@@H](c1cc(OC)c(O)c(OC)c1)[C@H]1C(=O)OC[C@@H]1C2` had an inhibition in experiment [1] of 25%. The EC50 in experiment [2] was 0.004 µg/mL (≈ 0.0085 µM).

As to `COc1cc([C@@H]2c3cc4c(c(O[C@@H]5O[C@H]6CO[C@@H](c7cccs7)O[C@H]6[C@H](O)[C@@H]5O)c3C[C@H]3COC(=O)[C@@H]32)OCO4)cc(OC)c1O`, the inhibition in experiment [1] amounted to 25%. For the same compound, the EC50 in experiment [2] is 2 µg/mL (≈ 3.05 µM).

`CCC(=O)O[C@@H]1c2cc3c(cc2[C@@H](c2cc(OC)c(O)c(OC)c2)[C@H]2C(=O)OC[C@@H]21)OCO3`: the inhibition in experiment [1] was 0%. In addition, the EC50 in experiment [2] is 1 µg/mL (≈ 2.19 µM).

As for `COc1cc([C@@H]2c3cc4c(c(OC)c3C[C@H]3COC(=O)[C@@H]32)OCO4)cc(OC)c1O`, the inhibition in experiment [1] is 25%. Also, the EC50 in experiment [2] is 0.001 µg/mL (≈ 0.00241 µM).

As for `COc1cc([C@@H]2c3cc4c(cc3[C@@H](OC)[C@H]3COC(=O)[C@H]23)OCO4)cc(OC)c1O`, the inhibition in experiment [1] turned out to be 25%. The EC50 in experiment [2] was 1.1 µg/mL (≈ 2.65 µM).

For the compound `COc1cc([C@@H]2c3cc4c(cc3[C@@H](OC(C)=O)[C@H]3COC(=O)[C@H]23)OCO4)cc(OC)c1O`, the inhibition in experiment [1] came out at 25%. In addition, the EC50 in experiment [2] was determined as 0.2 µg/mL (≈ 0.452 µM).

For `COc1cc([C@@H]2c3cc4c(cc3[C@@H](OC(=O)Cc3ccccc3)[C@H]3COC(=O)[C@H]23)OCO4)cc(OC)c1O`, the EC50 in experiment [2] came out at 0.00028 µg/mL (≈ 0.00054 µM).

With `C/C=C\C(=O)O[C@@H]1c2cc3c(cc2[C@@H](c2cc(OC)c(O)c(OC)c2)[C@H]2C(=O)OC[C@@H]21)OCO3`, the EC50 in experiment [2] amounted to 0.9 µg/mL (≈ 1.92 µM).

In turn, `COc1cc([C@@H]2c3cc4c(c(O)c3C[C@H]3COC(=O)[C@@H]32)OCO4)cc(OC)c1O` displayed an inhibition in experiment [1] of 0%. For the same compound, the EC50 in experiment [2] is 0.09 µg/mL (≈ 0.225 µM).

As for `COc1cc([C@@H]2c3cc4c(cc3[C@@H](OC(=O)c3ccccc3C(=O)O)[C@H]3COC(=O)[C@H]23)OCO4)cc(OC)c1O`, the EC50 in experiment [2] was 0.8 µg/mL (≈ 1.46 µM).

`COc1cc([C@@H]2c3cc4c(c(O[C@@H]5O[C@H]6CO[C@@H](C)O[C@H]6[C@H](O)[C@@H]5O)c3C[C@H]3COC(=O)[C@@H]32)OCO4)cc(OC)c1O`: the EC50 in experiment [2] was 2 µg/mL (≈ 3.4 µM).

In turn, `CCS[C@@H]1c2cc3c(cc2[C@@H](c2cc(OC)c(O)c(OC)c2)[C@H]2C(=O)OC[C@@H]21)OCO3` registered an inhibition in experiment [1] of 25%. For the same compound, in experiment [2], the EC50 worked out at 1.1 µg/mL (≈ 2.47 µM).

Regarding `COc1cc([C@@H]2c3cc4c(c(O[C@@H]5O[C@@H](CO)[C@@H](O)[C@H](O)[C@@H]5O)c3C[C@H]3COC(=O)[C@@H]32)OCO4)cc(OC)c1O`, the inhibition in experiment [1] worked out at 25%. Also, the EC50 in experiment [2] stood at 1.1 µg/mL (≈ 1.96 µM).

Consider `CCC(=O)Oc1c2c(cc3c1OCO3)[C@@H](c1cc(OC)c(O)c(OC)c1)[C@H]1C(=O)OC[C@@H]1C2`, for which, in experiment [1], the inhibition is 25%. Besides, the EC50 in experiment [2] turned out to be 0.005 µg/mL (≈ 0.011 µM).

For the compound `COc1cc([C@@H]2c3cc4c(c(OC(=O)CCC(=O)O)c3C[C@H]3COC(=O)[C@@H]32)OCO4)cc(OC)c1O`, in experiment [1], the inhibition is 0%. Moreover, the EC50 in experiment [2] stood at 0.01 µg/mL (≈ 0.02 µM).
